Here are results for 35 compounds from ChEMBL document CHEMBL1909507, “Substituted phenyl 4-(2-oxoimidazolidin-1-yl)benzenesulfonamides as antimitotics. Antiproliferative, antiangiogenic and antitumoral activity, and quantitative structure-activity relationships” (Eur J Med Chem, 2011).

In general, IC50 refers to the midpoint of a concentration-inhibition curve. A low value points to greater potency in that assay.

The structures appear in SMILES notation. Active and inactive are the calls of the source. The calls are words filed in the database; no cut-off is given here.

One experiment has as its system MDA-MB-231. In words: Displacement of N,N'-ethylenebis(iodoacetamide) from beta-tubulin colchicine-binding site in human MDA-MB-231 cells at 1000 times IC50 preincubated for 2 hrs before N,N'-ethylenebis(iodoacetamide) addition measured after 1.5 hrs by chemiluminescence assay. Format: cell-based. Summed up: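 EBI (100, final) was added for 1.5 h at 37 °C with drug present; control was 0.5% DMSO. Sonicated lysates (20 µg protein) were run on 10% SDS-PAGE and blotted with anti-β-tubulin TUB 2.1. The β-tubulin–EBI adduct was scored by ECL.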

Another experiment deals with M21. The experiment can be described thus: Antiproliferative activity against human M21 cells after 48 hrs by SRB assay. Conditions: M21, 48 h. Format: functional, cell-based. Summed up:
(§1)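 Adherent cells were seeded per line (e.g. HT-29 5000, M21 3500, MCF7 7500, CHO and CHO-VV 3-2 and CHO-TAX 5-6 1000 cells/well) and grown 24 h at 37 °C, 5% CO₂. DMSO-solubilized drug was diluted in medium and added at 1000–0.98 nM for 48 h. Cells were fixed with cold 10% TCA and stained with 0.1% sulforhodamine B, with absorbance read at 530–565 nm.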
For orientation: Sulforhodamine B stains cellular protein and so reports cell mass.

The next experiment has as its system HT-29. In words: Antiproliferative activity against human HT-29 cells after 48 hrs by SRB assay. Format: functional, cell-based. Conditions: HT-29, 48 h. Summed up:
as §1

For the next experiment, the system named is MCF7. The experiment can be described thus: Antiproliferative activity against human MCF7 cells after 48 hrs by SRB assay. The conditions noted are these: MCF7, 48 h. Format: functional, cell-based. Summed up: as §1
Experiment [1] can be described thus: Antiproliferative activity against human multidrug-resistant CEM/VLB cells after 48 hrs by SRB assay. Format: functional.
Experiment [2] is described as follows: Antiproliferative activity against mouse P388D1 after 48 hrs by SRB assay. The conditions noted are these: P388D1, 48 h.
Experiment [3] can be described thus: Antiproliferative activity against mouse B16F0 after 48 hrs by SRB assay.
Another experiment has as its system CCRF-CEM. The experiment can be described thus: Ratio of IC50 for human multidrug-resistant CEM/VLB cells to IC50 for human CEM cells. The experiment is classed as functional. Summed up: (§2)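 Each ratio is the IC50 in the resistant line divided by the IC50 in its parental line (CHO for CHO-TAX 5-6 and CHO-VV 3-2; CEM for CEM-VLB).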
For a further experiment, the system named is CHO-TAX 5-6. In words: Ratio of IC50 for paclitaxel-resistant CHO-TAX 5-6 cells to IC50 for CHO cells. Format: functional, Cricetulus griseus. Summed up:
as §2

The test system of the next experiment is CHO-VV 3-2. In words: Ratio of IC50 for colchicine and vinblastine-resistant CHO-VV 3-2 cells to IC50 for CHO cells. Format: functional, Cricetulus griseus. Summed up:
as §2

Turning to `O=C(CI)NCCNC(=O)CI`, the outcome in the experiment on MDA-MB-231 was inactive.
For `O=C1NCCN1c1ccc(S(=O)(=O)Nc2ccccc2)cc1`, the results for the IC50 in the experiment on M21, in the experiment on HT-29 and in the experiment on MCF7 were 200 nM, 280 nM and 470 nM, respectively.
Take `Cc1cccc(NS(=O)(=O)c2ccc(N3CCNC3=O)cc2)c1C`: the IC50 with M21 came to 110 nM; in the experiment with HT-29 it was 190 nM; in the experiment with MCF7 it was 230 nM.
With `O=C1NCCN1c1ccc(S(=O)(=O)Nc2ccc(I)cc2)cc1`, the IC50 with M21 came out at 260 nM; with HT-29, 650 nM; with MCF7 it was 600 nM.
On the same counts, the results for `COc1ccc(NS(=O)(=O)c2ccc(N3CCNC3=O)cc2)cc1` are 580 nM, 800 nM and above 1000 nM.
On to `CCC(C)c1ccc(NS(=O)(=O)c2ccc(N3CCNC3=O)cc2)cc1` (stereo not given), for which the concentration for half-maximal inhibition (IC50) in the experiment with M21, in the experiment on HT-29 and with MCF7 was above 1000 nM throughout.
`COc1cc2c(c(OC)c1OC)-c1ccc(OC)c(=O)cc1[C@@H](NC(C)=O)CC2` [COLCHICINE]: the IC50 came out at 360 nM in experiment [1], 28 nM in experiment [2] and 13 nM in experiment [3].
Regarding `CCCCOc1ccc(NS(=O)(=O)c2ccc(N3CCNC3=O)cc2)cc1`, the results for the IC50 in the experiment on M21, with HT-29 and with MCF7 were 580 nM, 630 nM and 870 nM, respectively.
Consider `Cc1ccc(NS(=O)(=O)c2ccc(N3CCNC3=O)cc2)cc1`, for which the figures for the concentration for half-maximal inhibition (IC50) in the experiment with M21, in the experiment with HT-29 and with MCF7 were 260 nM, 480 nM and 610 nM, respectively.
On to `COc1ccccc1NS(=O)(=O)c1ccc(N2CCNC2=O)cc1`, for which the IC50 with M21 was found to be 300 nM; with HT-29, 550 nM; with MCF7, 770 nM.
As for `O=C1NCCN1c1ccc(S(=O)(=O)Nc2ccc(OC(F)F)cc2)cc1`, the IC50 amounted to 410 nM in the experiment on M21, 650 nM in the experiment on HT-29 and 760 nM with MCF7.
With `COc1ccc(NS(=O)(=O)c2ccc(N3CCNC3=O)cc2)cc1OC`, the values for the concentration for half-maximal inhibition (IC50) with M21, with HT-29 and with MCF7 were 340 nM, 520 nM and 610 nM, respectively.
The matching figures for `N#CCc1ccc(NS(=O)(=O)c2ccc(N3CCNC3=O)cc2)cc1`: above 1000 nM, above 1000 nM and above 1000 nM.
`O=C1NCCN1c1ccc(S(=O)(=O)Nc2ccc(F)c(F)c2)cc1`: the values for the 50% inhibitory concentration (IC50) in the experiment on M21, with HT-29 and in the experiment with MCF7 were 220 nM, 350 nM and 620 nM, respectively.
The matching figures for `CC(C)(C)c1ccc(NS(=O)(=O)c2ccc(N3CCNC3=O)cc2)cc1`: above 1000 nM, above 1000 nM and above 1000 nM.
In the case of `CCc1ccccc1NS(=O)(=O)c1ccc(N2CCNC2=O)cc1`, the figures for the IC50 in the experiment with M21, in the experiment on HT-29 and in the experiment on MCF7 were 180 nM, 240 nM and 350 nM, respectively.
For the compound `O=C1NCCN1c1ccc(S(=O)(=O)Nc2ccc(Br)cc2)cc1`, the half-maximal inhibitory concentration (IC50) in the experiment with M21 is 130 nM; in the experiment with HT-29 it was 300 nM; in the experiment on MCF7, 240 nM.
For `CCCCCc1ccc(NS(=O)(=O)c2ccc(N3CCNC3=O)cc2)cc1`, the IC50 with M21 is 870 nM; in the experiment on HT-29, 990 nM; in the experiment with MCF7 it was above 1000 nM.
With `Cc1ccc(NS(=O)(=O)c2ccc(N3CCNC3=O)cc2)c(C)c1`, the IC50 was determined as 150 nM with M21, 180 nM with HT-29 and 230 nM in the experiment with MCF7.
In the case of `CC(C)(C)c1cc(NS(=O)(=O)c2ccc(N3CCNC3=O)cc2)cc(C(C)(C)C)c1`, the IC50 with M21, in the experiment on HT-29 and with MCF7 was above 1000 nM each time.
Regarding `O=C1NCCN1c1ccc(S(=O)(=O)Nc2ccc(C3CCCCC3)cc2)cc1`, the IC50 with M21, in the experiment on HT-29 and in the experiment on MCF7 was above 1000 nM each time.
Consider `CCCCc1ccc(NS(=O)(=O)c2ccc(N3CCNC3=O)cc2)cc1`, for which the IC50 was 450 nM with M21, 610 nM in the experiment on HT-29 and 770 nM in the experiment with MCF7.
As to `Cc1ccc(NS(=O)(=O)c2ccc(N3CCNC3=O)cc2)cc1C`, the IC50 worked out at 94 nM with M21, 230 nM in the experiment on HT-29 and 230 nM in the experiment on MCF7.
`O=C1NCCN1c1ccc(S(=O)(=O)Nc2cccc(Oc3ccccc3)c2)cc1`: the results for the IC50 with M21, in the experiment with HT-29 and with MCF7 were 83 nM, 200 nM and 220 nM, respectively.
Regarding `O=C1NCCN1c1ccc(S(=O)(=O)Nc2ccc3c(c2)OCO3)cc1`, the results for the IC50 with M21, in the experiment on HT-29 and with MCF7 were 190 nM, 280 nM and 460 nM, respectively.
As to `CCCCCCCc1ccc(NS(=O)(=O)c2ccc(N3CCNC3=O)cc2)cc1`, the IC50 in the experiment on M21, in the experiment with HT-29 and in the experiment with MCF7 was above 1000 nM in each case.
Consider `CCCCCCOc1ccc(NS(=O)(=O)c2ccc(N3CCNC3=O)cc2)cc1`, for which the IC50 in the experiment with M21, with HT-29 and in the experiment on MCF7 was above 1000 nM each time.
With `O=C1NCCN1c1ccc(S(=O)(=O)Nc2ccc(Cl)cc2)cc1`, the results for the IC50 in the experiment with M21, in the experiment with HT-29 and with MCF7 were 90 nM, 220 nM and 170 nM, respectively.
On the same counts, the results for `O=C1NCCN1c1ccc(S(=O)(=O)Nc2ccc(F)cc2)cc1` are 230 nM, 370 nM and 690 nM.
As for `CC[C@]1(O)C[C@@H]2CN(CCc3c([nH]c4ccccc34)[C@@](C(=O)OC)(c3cc4c(cc3OC)N(C)[C@H]3[C@@](O)(C(=O)OC)[C@H](OC(C)=O)[C@]5(CC)C=CCN6CC[C@]43[C@@H]65)C2)C1` [VINBLASTINE], the “Ratio IC50” value with CCRF-CEM amounted to 1579; in the experiment on CHO-TAX 5-6, 0.41; in the experiment with CHO-VV 3-2, 3.9. Moreover, the IC50 came out at 600 nM in [1], 1.8 nM in experiment [2] and 0.099 nM in experiment [3].
Consider `O=C1NCCN1c1ccc(S(=O)(=O)Nc2ccc3c(c2)Cc2ccccc2-3)cc1`, for which the IC50 with M21 stood at 370 nM; with HT-29, 450 nM; with MCF7 it was 480 nM.
As to `CCc1ccc(NS(=O)(=O)c2ccc(N3CCNC3=O)cc2)cc1`, the IC50 amounted to 480 nM in the experiment on M21, 660 nM in the experiment with HT-29 and 810 nM in the experiment on MCF7.
Consider `CC(=O)O[C@H]1C(=O)[C@@]2(C)[C@H]([C@H](OC(=O)c3ccccc3)[C@]3(O)C[C@H](OC(=O)[C@H](O)[C@@H](NC(=O)c4ccccc4)c4ccccc4)C(C)=C1C3(C)C)[C@]1(OC(C)=O)CO[C@@H]1C[C@@H]2O` [PACLITAXEL], for which the IC50 in experiment [2] was determined as 35 nM; in experiment [3], 28 nM.
Take `O=C1NCCN1c1ccc(S(=O)(=O)Nc2ccc3c(c2)CCC3)cc1`: the concentration for half-maximal inhibition (IC50) in the experiment with M21 is 130 nM; in the experiment on HT-29, 190 nM; with MCF7, 240 nM.
Regarding `Cc1ccccc1NS(=O)(=O)c1ccc(N2CCNC2=O)cc1`, the results for the IC50 in the experiment with M21, in the experiment on HT-29 and in the experiment with MCF7 were 150 nM, 200 nM and 280 nM, respectively.
